Where “and” joins values, the source holds several entries; their conditions need not be identical. Identical values can stand only once.
What was measured:
[1] = test system: FAP-positive cell lines (U87, NCIH228, and SKMEL24); conditions: inhibitor 10^-10 to 10^-4 M, then 25 nM QCP01 for 1 h at 37 °C
[2] = test system: FAP; conditions: read-out: IC50 FAP; cited from earlier work
[3] = test system: FAP-positive cell lines (NCIH2228, U87, and SKMEL24); test: In vitro fluorescence binding of QCP01 to FAP-positive cell lines; type: cell-based, human; conditions: 1 h incubation, range 50-0.78 nM
[4] = test system: FAP-negative cell lines (PC3, NCIH226, and HCT116); test: In vitro fluorescence binding of QCP01 to FAP-negative cell lines; type: cell-based, human; conditions: any of the concentrations tested (50-0.78 nM)
[5] = test system: U87 and PC3 tumor xenografts; test: NIRF imaging of QCP01 in tumor-bearing mice; type: in vivo, NOD/SCID mice
[6] = test system: FAP-positive U87 cells; test: Cellular uptake of [111In]QCP02 in U87 cells; type: cell-based, human; conditions: 0.037 MBq, 30 min at 37 °C
[7] = test system: FAP-negative PC3 cells; test: Cellular uptake of [111In]QCP02 in PC3 cells; type: cell-based, human; conditions: 0.037 MBq, 30 min at 37 °C
[8] = test system: FAP-positive U87 xenograft; test: Ex vivo biodistribution of [111In]QCP02, U87 xenograft; set-up: species or system NOD/SCID mice
Outline: (§1)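 Male NOD/SCID mice (6–8 weeks) carried subcutaneous xenografts of 1 million U87 cells (left upper flank) and PC3 cells (right upper flank) in HBSS, used at 100–300 mm3. Radioligand was given as 0.37 MBq in 200 μL saline (<10% ethanol) via the tail vein. Groups (n = 4) were killed by CO2 at 5 min, 30 min, 1, 3, 6, 10 and 28 h. Weighed tissues were gamma-counted, decay-corrected against a standard dilution of the dose, and expressed as %ID/g.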

[9] = test system: FAP-negative PC3 xenograft; test: Ex vivo biodistribution of [111In]QCP02, PC3 xenograft; set-up: species or system NOD/SCID mice
Outline: as §1

[10] = test system: U87 and PC3 tumor xenografts; test: SPECT-CT imaging of [111In]QCP02 in tumor-bearing mice; type: in vivo, NOD/SCID mice
[11] = test system: DPP-IV; conditions: read-out: IC50 DPP-IV; cited from earlier work
[12] = 1 h post injection, 0.37 MBq via tail vein

## N[C@@H](CC(=O)N1CCn2c(nnc2C(F)(F)F)C1)Cc1cc(F)c(F)cc1F [sitagliptin]
[1]
  effect of pretreatment on QCP01 binding (fluorescence signal): not inhibited
[2]
  IC50: > 100 µM

## CC1(C)C(/C=C/C2=C(Oc3ccc(S(=O)(=O)O)cc3)C(=C/C=C3/N(CCCCS(=O)(=O)O)c4ccc(S(=O)(=O)O)cc4C3(C)C)/CCC2)=[N+](CCCCCC(=O)NCCCOc2ccc3nccc(C(=O)NCC(=O)N4CCC[C@H]4C#N)c3c2)c2ccc(S(=O)(=O)[O-])cc21 [QCP01]
[3]
  concentration at which binding was saturated: 50 nM
  lowest concentration at which QCP01 binding was observed: 1.56 nM
[4]
  binding in FAP-negative cell lines: no specific binding
[5]; 5 nmol QCP01 via tail vein, 30 min after injection
  NIRF uptake in normal tissues: mild degree (moderate in the kidney)
[5]; 5 nmol QCP01 via tail vein, 30 min until 5 h, washout at 24 h
  NIRF uptake in PC3 tumors: mild uptake
[5]; 5 nmol QCP01 via tail vein, imaging 0.5-48 h
  NIRF uptake in U87 xenografts over time: persisted up to 5 h after injection, with washout after 24 h
[5]; 5, 24, and 48 h after injection
  ex vivo NIRF uptake of excised U87 tumor versus PC3 tumor: higher QCP01 uptake than the PC3 tumor

## N#C[C@@H]1CCCN1C(=O)CNC(=O)c1ccnc2ccc(OCCCNC(=O)CCC(C(=O)O)N3CCN(CC(=O)[O-])CCN(CC(=O)[O-])CCN(CC(=O)[O-])CC3)cc12.[111In+3] (stereo partly drawn) [[^111In]QCP02, [^111In]2,2′,2″-(10-(1-Carboxy-4-((3-((4-((2-((S)-2-cyanopyrrolidin-1-yl)-2-oxoethyl)carbamoyl)quinolin-6-yl)oxy)propyl)amino)-4-oxobutyl)-1,4,7,10-tetraazacyclododecane-1,4,7-triyl)triacetate]
[6]
  binding of the incubated dose: over 30%
[7]
  binding of the incubated dose: 0.01%
[8]; 5 min post injection
  uptake in U87 tumor: over 10 % ID/g
[8]; 30 min post injection
  uptake in U87 tumor (peak): 18.2 % ID/g and 18.16 ± 11.67 % ID/g
[8]; [12]
  uptake in U87 xenograft: 16.09 ± 4.17 % ID/g
[8]; 6 h post injection, co-injection of non-radioactive QCP02 (50 μg per mouse)
  uptake in U87 xenografts, blocked: 0.55 ± 0.23 % ID/g
[8]; all time points
  uptake in U87 xenograft relative to PC3 xenograft: 3–4 fold
[8]; post injection
  time by which washout of radiotracer in U87 tumors was observed: ≤ 28 h
[9]; [12]
  uptake in PC3 xenograft: 4.12 ± 0.36 % ID/g
[9]; all time points
  uptake in PC3 tumor: less than 5 % ID/g
[10]; 7.4 MBq via tail vein, uptake seen as early as 1 h post injection
  retention of uptake in U87 xenografts on SPECT-CT: up to 10 h
[10]; all imaging time points (1, 3, 6, 10, 28 h)
  uptake in PC3 xenografts on SPECT-CT: low uptake

## CC(C)[C@H](N)C(=O)N1CCC[C@H]1B(O)O [Val-boroPro]
[11]
  IC50: 0.022 ± 0.001 µM

Reference: PMC8214312 (Journal of medicinal chemistry, 2021)
